Source: PubChem (several laboratories)
Rad51 HR inh: human RAD51 strand exchange inhibitors, primary screen, biochemical, fluorescence; DNA repair protein RAD51 homolog 1 (Homo sapiens), Q06609; inhibition, % at 10 µM; actives 0.085% (n = 200,000); hRad51 DNA strand exchange, fluorescence dequenching; AID 1385, 2008;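 active = inhibition above 40% at the single screening dose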;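 also: 0% = DMSO control wells and 100% = blanks with heterologous ssDNA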
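Test system: preformed human Rad51 ssDNA filaments. Compound dosing: single dose, 10 µM final compound. Incubation: filaments 15 min 37 °C, then compound 30 min. Technique: FRET fluorescence dequenching, excitation 485 nm, emission 520 nm. Read-out basis: percent inhibition from fluorescence, normalised to plate control and blank means. Benchmarks: plate controls and plate blanks.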
ROMK primary: ROMK potassium channel modulators, primary screen, cell-based, thallium flux, MLSMR library; B-score at 10 µM; Tet-inducible ROMK, thallium flux fluorescence; actives lie on both sides; actives 2% (n = 130,000); ATP-sensitive inward rectifier potassium channel 1 (Homo sapiens), P48048;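 active = signal ratio slope over the read window, or its plate-corrected B-score, at least 3 SD from the plate mean, either direction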;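 also: B-score of the F/F0 ratio slope over 7 to 12 s after thallium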
KCC2 mod: KCC2 cotransporter modulators, thallium flux, primary screen, cell-based, HEK293 KCC2, FluoZin-2 fluorescence, MLSMR. Solute carrier family 12 member 5 (Homo sapiens), Q9H2X9. KCC2 cells, thallium flux FluoZin-2 fluorescence. B-score of Tl+ flux slope (higher = more flux/activation; lower = inhibition) at 10 µM. actives 2.2% (n = 190,000);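 active = thallium flux slope and its plate-corrected score both differing from the plate sample mean at a set confidence after two filtering rounds, in either direction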;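 also: slope of fluorescence scaled to starting intensity during 10 to 20 s after thallium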
Target sequence (Q9H2X9 whole entry, looked up): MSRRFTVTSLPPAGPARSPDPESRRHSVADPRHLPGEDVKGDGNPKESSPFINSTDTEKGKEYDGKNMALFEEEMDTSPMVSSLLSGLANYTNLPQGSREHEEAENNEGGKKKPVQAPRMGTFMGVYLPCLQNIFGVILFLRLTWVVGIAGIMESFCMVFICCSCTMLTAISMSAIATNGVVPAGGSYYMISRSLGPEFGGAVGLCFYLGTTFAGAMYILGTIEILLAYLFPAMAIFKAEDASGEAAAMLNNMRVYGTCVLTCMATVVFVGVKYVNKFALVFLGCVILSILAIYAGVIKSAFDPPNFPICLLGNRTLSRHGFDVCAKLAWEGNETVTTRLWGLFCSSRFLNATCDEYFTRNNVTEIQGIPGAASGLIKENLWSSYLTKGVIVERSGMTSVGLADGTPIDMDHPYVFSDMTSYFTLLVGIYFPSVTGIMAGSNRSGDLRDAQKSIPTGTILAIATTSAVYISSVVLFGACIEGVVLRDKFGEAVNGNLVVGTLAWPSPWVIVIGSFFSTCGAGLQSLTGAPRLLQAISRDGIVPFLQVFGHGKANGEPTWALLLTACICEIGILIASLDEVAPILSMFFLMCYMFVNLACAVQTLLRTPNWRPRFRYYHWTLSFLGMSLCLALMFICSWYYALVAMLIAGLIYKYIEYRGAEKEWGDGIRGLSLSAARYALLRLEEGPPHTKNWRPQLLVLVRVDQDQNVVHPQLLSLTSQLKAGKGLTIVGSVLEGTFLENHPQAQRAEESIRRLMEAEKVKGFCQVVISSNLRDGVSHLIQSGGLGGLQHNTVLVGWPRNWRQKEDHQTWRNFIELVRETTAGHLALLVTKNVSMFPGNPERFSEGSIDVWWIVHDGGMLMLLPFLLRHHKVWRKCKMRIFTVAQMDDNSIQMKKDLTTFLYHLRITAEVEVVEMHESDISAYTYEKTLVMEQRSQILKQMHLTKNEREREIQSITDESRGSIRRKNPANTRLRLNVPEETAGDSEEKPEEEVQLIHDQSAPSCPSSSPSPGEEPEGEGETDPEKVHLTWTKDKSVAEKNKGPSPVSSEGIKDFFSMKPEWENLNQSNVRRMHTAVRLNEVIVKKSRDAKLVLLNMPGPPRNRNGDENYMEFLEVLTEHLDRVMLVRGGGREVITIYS
PKD1 inh: inhibitors of human PKD1 kinase, biochemical, fluorescence polarization | Serine/threonine-protein kinase D1 (Homo sapiens), Q15139 | PKD1 kinase fluorescence polarization assay | inhibition, % (test concentration not listed) | actives 0.056% (n = 200,000) | AID 797, 2007; in the data active = inhibition above about 50%
KCC2 secondary: KCC2 modulators in sodium-free buffer, confirmation, cell-based, HEK293 KCC2, thallium flux, secondary assay; shares compounds with KCC2 mod; FluoZin2 fluorescence; stronger effect = higher value; actives 15% (n = 3,700); normalised thallium flux (F/F0 slope) at 10 µM;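 active = thallium flux slope above the same plate's solvent-only control mean plus 3 SD; inconclusive = the two replicate wells disagree; inactive = no significant difference from solvent-only control wells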
KCC2 bumet counter: thallium flux persisting under bumetanide in KCC2 cells, confirmation, counter-screen for KCC2 modulator project, cell-based, HEK293 KCC2, FluoZin2, secondary assay 3; shares compounds with KCC2 mod; HEK293-KCC2 + bumetanide/ouabain; stronger effect = higher value; normalized thallium flux at 10 µM; actives 49% (n = 3,700); AID 1714, 2009;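 active = thallium entry rate above the same plate's blocked-transporter control wells by more than 3 SD; inconclusive = the two repeat wells disagree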;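 also: raw slope of fluorescence over initial fluorescence between 10 and 20 s after thallium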
KCC2 sec2: KCC2 modulators without ouabain present, confirmation, cell-based, HEK293 KCC2, thallium flux, FluoZin2, secondary assay 2. thallium flux FluoZin2 fluorescence; actives lie on both sides; F/F0 rise rate, 10–20 s post-thallium. AID 1715, 2009. actives 23% (n = 3,700). normalized thallium flux at 10 µM. shares compounds with KCC2 mod;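 active = thallium flux slope more than 3 SD above or below the plate's solvent-only control mean, mostly below; inconclusive = the two repeat wells disagreed; inactive = no significant shift from solvent-only controls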;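 also: raw slope with 0.1% DMSO as baseline and bumetanide as block control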
HEK293 Tl flux: thallium flux modulation in parental HEK cells, confirmation, counter-screen for KCC2 modulator project, cell-based, counterscreen 1. shares compounds with KCC2 mod. HEK293 parental cells, thallium flux FluoZin2, ouabain; baseline-ratio fluorescence slope, 10–20 s after thallium. thallium flux rate (normalised fluorescence) at 10 µM. actives 46% (n = 3,700);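 active = thallium flux rate significantly above the same plate's solvent-only control wells, beyond their mean plus 3 SD; inconclusive = the two replicate wells gave conflicting results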
KCC2 ouabain: KCC2 inhibitors and activators, ouabain retest, confirmation, HEK-KCC2 cells; shares compounds with KCC2 mod; HEK293-KCC2, thallium flux FluoZin2 fluorescence; bidirectional: low = inhibitor, high = activator; raw Tl+ flux slope (below DMSO = inhibition, above = activation) at 10 µM; actives 48% (n = 3,700); AID 1717, 2009;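 active = thallium flux slope beyond 3 SD from same-plate DMSO control mean in most replicates, usually higher, sometimes lower; inconclusive = repeat tests gave conflicting results; inactive = no significant difference from controls in most replicates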;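 also: slope of initial-normalized fluorescence between seconds 10 and 20 after thallium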
HEK counter2: native HEK Tl+ uptake effects, second counter-screen – HEK cells, counterscreen 2, counter-screen for KCC2 modulator project, confirmation; shares compounds with KCC2 mod; HEK293 parental, thallium flux FluoZin-2 fluorescence slope; thallium flux slope at 10 µM; actives 33% (n = 3,700);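 active = thallium flux slope above the same plate's solvent-control mean plus 3 SD in both duplicate wells; inconclusive = duplicate wells that disagreed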;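 also: run without ouabain in cells lacking the KCC2 cotransporter; slope of fluorescence scaled to its starting value between 10 and 20 s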
* hit, by the source's call; ? = inconclusive; . = no result given. Compounds with a hit are over-represented: about 3% of the library has one in this group of screens.

SMILES | Rad51 HR inh | ROMK primary | KCC2 mod | PKD1 inh | KCC2 secondary | KCC2 bumet counter | KCC2 sec2 | HEK293 Tl flux | KCC2 ouabain | HEK counter2
CC(C)(C)c1[nH]nc2c1C(c1ccsc1)C(C#N)=C(N)O2 (stereo not drawn) | 0.6 | 0.35 | -1.13 | -0.7 | . | . | . | . | . | .
CC(C)(C)N(Cc1ccccc1)C(=O)CSc1nnc(CNc2ccc(F)cc2)o1 | 1.0 | 0.0698 | -5.32* | -4.7 | 0.00616 | 0.00603 | 0.0295 | 0.00716 | 0.0129* | 0.0118
Cn1c(C(=O)NCCN2CCN(c3ccccc3F)CC2)cc2c(=O)n(C)c3ccccc3c21 | . | . | -4.67* | 7.8 | 0.005 | 0.00476 | 0.022* | 0.00762 | ? | 0.0113
CCC(=O)Nc1cccc(NC(=S)NC(=O)c2ccccc2C)c1 | 5.4 | -0.383 | -0.00245 | -3.6 | . | . | . | . | . | .
Cc1cc(C)n(-c2nc(SCCN(C)C)c3c4c(sc3n2)CCCC4)n1 | -7.8 | . | 6.16* | -4.0 | 0.00719 | 0.0199* | 0.0372 | 0.0138* | 0.0253* | 0.016*
COCCn1nnnc1C(CC(C)C)N1CCN(C(=O)c2ccco2)CC1 (stereo not drawn) | 6.6 | . | 7.5* | -11.1 | 0.00643 | 0.00459 | 0.0319 | 0.00851 | 0.0193 | 0.0099
O=C(NC1CCCCC1)c1ccc(CN2CCOCC2)cc1 | 5.0 | -0.476 | -2.84* | 8.8 | 0.00983 | 0.00661 | 0.0344 | 0.00779 | 0.0215 | 0.0108
COc1ccc(NC(=O)CC2C(=O)N(C)C(=S)N2Cc2ccc3c(c2)OCO3)cc1 (stereo not drawn) | 0.7 | -0.123 | 7.34* | 3.4 | 0.00813 | 0.006 | 0.0334 | 0.00407 | 0.0186 | 0.0116
Cc1ccccc1-c1nc(CS(=O)CC(=O)NCc2ccccc2)c(C)o1 (stereo not drawn) | 1.9 | . | . | -11.7 | 0.00596 | ? | 0.0236* | 0.00666 | ? | 0.0108
O=C(/C=C/c1ccco1)Nc1scc(-c2ccccc2)c1C(=O)O | 13.4 | . | . | . | . | . | . | . | . | .
N#Cc1nc(-c2ccc(F)cc2)oc1N1CCCC1 | . | -0.893 | -5.65* | -7.1 | 0.00553 | 0.004 | 0.0273 | 0.00726 | 0.0165 | 0.00933
Cc1ccc2nc(N/C(=N/S(=O)(=O)c3cccs3)c3ccccc3Cl)sc2c1 | 5.8 | -1.11 | 6.4* | 4.9 | 0.00734 | 0.0229* | 0.0318 | 0.0216* | ? | 0.0168*
O=S(=O)(NCc1csc(-c2cccs2)n1)c1cccc(C(F)(F)F)c1 | . | . | -5.4* | . | ? | 0.00357 | 0.0187* | 0.0058* | 0.0101* | ?
C=CCNC(=O)CN1C(=O)C2C3c4ccccc4C(c4ccccc43)C2C1=O (stereo not drawn) | -3.8 | 0.61 | 0.332 | 2.5 | . | . | . | . | . | .
COc1ccc(-c2c(C)[nH]n3c(=O)c(Cc4ccccc4)c(C)nc23)cc1OC | -24.8 | 0.125 | -0.64 | -5.3 | . | . | . | . | . | .
COc1ccc(C(=O)NNC(=O)CN2CCC(n3nnc4cc(F)ccc43)CC2)cc1 | -4.8 | -0.514 | -0.222 | -12.5 | . | . | . | . | . | .
Cc1nn(Cc2ccccc2)c(C)c1NC(=O)c1noc2c1CCc1ccccc1-2 | 11.2 | . | -4.7* | -12.4 | 0.00981 | ? | 0.0347 | 0.00782 | ? | 0.0112
COc1cccc(C(=O)Nc2cccc(C(=O)N3CCOCC3)c2)c1 | -10.8 | 0.0202 | 0.19 | -9.1 | . | . | . | . | . | .
CCCCn1c(SCC(=O)Nc2cc(C(F)(F)F)cc(C(F)(F)F)c2)nnc1C(CC)N(C)C (stereo not drawn) | 16.0 | -0.106 | 0.058 | -3.1 | . | . | . | . | . | .
Cc1ccc(/C=C2/NC(=O)N(Cc3ccccc3F)C2=O)s1 | -122.5 | -0.938 | -0.384 | -10.5 | . | . | . | . | . | .
COc1cccc2sc(Nc3nnc(-c4ccccc4Cl)o3)nc12 | 1.7 | . | 79.6* | -10.2 | 0.0439* | 0.129* | 0.0994* | ? | 0.103* | 0.113*
COc1ccc(Nc2nnc(SCC3CCCO3)s2)cc1 (stereo not drawn) | 3.3 | 0.363 | -0.781 | 3.3 | . | . | . | . | . | .
S=c1[nH]c2ccccc2n2cccc12 | 12.1 | . | 21.8* | . | 0.017* | 0.0867* | ? | 0.0281* | 0.0477* | 0.0175*
CC(C)OC(=O)CCNc1n[nH]c(=O)[nH]c1=O | 12.5 | 0.052 | 0.0462 | 5.0 | . | . | . | . | . | .
C/C(=N\NC(=O)c1ccc(O)cc1)c1ccc2c(c1)Nc1ccccc1S2 | -17.0 | . | -1.57 | 18.0 | . | . | . | . | . | .
SMILES | Rad51 HR inh | ROMK primary | KCC2 mod | PKD1 inh | KCC2 secondary | KCC2 bumet counter | KCC2 sec2 | HEK293 Tl flux | KCC2 ouabain | HEK counter2
S=c1[nH]nc(-c2ccc3ccccc3n2)n1-c1cc(Cl)cc(Cl)c1 | 10.4 | 0.545 | 22.1* | 1.4 | 0.0209* | 0.0542* | 0.0333 | 0.0387* | 0.0509* | 0.0126*
COc1cc(NC(=O)c2ccc([N+](=O)[O-])cc2)ccc1NC(=O)C(C)C | . | 0.612 | 0.831 | -0.2 | . | . | . | . | . | .
O=C(CCN1C(=O)c2ccccc2C1=O)C1=NN[C@@H]2C(=O)N(c3ccc4c(c3)OCO4)C(=O)[C@H]12 | 7.7 | -0.425 | -0.143 | . | . | . | . | . | . | .
C=CCn1c(O)c(N=NC(=S)Nc2ccccc2C)c2cc(S(=O)(=O)N3CCOCC3)ccc21 | . | 0.201 | 13.8* | -12.3 | 0.0134* | 0.0719* | 0.0362 | 0.02* | 0.0287 | 0.0146*
Cc1nc(SCCCSc2n[nH]c(C)n2)n[nH]1 | -3.0 | 0.761 | 0.472 | -4.0 | . | . | . | . | . | .
CC(/C=C/c1ccccc1)=N\NC(=S)NC(C)C | 10.5 | -0.472 | 8.02* | 1.6 | 0.00683 | 0.0181* | 0.0304 | 0.0171* | ? | 0.0136*
O=C(Oc1c(Cl)cc(Cl)c2cccnc12)c1ccco1 | . | 0.92 | . | 2.2 | . | . | . | . | . | .
Cc1ccc(-c2nc(C#N)c(N3CCCCC3)o2)cc1 | 16.3 | . | -0.185 | -2.2 | . | . | . | . | . | .
